Assay results published in ChEMBL document CHEMBL4330076, “Quinazolin-2,4-dione-Based Hydroxamic Acids as Selective Histone Deacetylase-6 Inhibitors for Treatment of Non-Small Cell Lung Cancer” (J Med Chem, 2019).
pIC50: −log10 of the molar value.

How the values were obtained:
[1] = AUC (0 to 24 hrs) in C57BL/6 mouse kidney at 40 mg/kg, po administered via gavage by LC-MS/MS analysis; format: ADME, organism-based; parameters: time < 24 hr, dose 40 mg/kg, route oral; settings: in vivo
A549 [2] = experiment: Cytotoxicity against human A549 cells after 72 hrs by MTT assay; format: functional, cell-based; settings: A549, 72 h
Procedure, shortened: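 Human A549 lung cancer cells exposed to serial dilutions of inhibitor at 37 °C for 72 h. Cytotoxicity expressed as IC50.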

[3] = Ratio of compound AUC (0 to 24 hrs) to ACY-1215 AUC (0 to 24 hrs) in C57BL/6 mouse plasma at 40 mg/kg, po administered via gavage by LC-MS/MS analysis; format: ADME, organism-based; settings: in vivo
[4] = test system: Lewis lung carcinoma cell line; experiment: Induction of apoptosis in mouse LL/2 cells assessed as late apoptotic cells at 4 uM after 24 hrs by Annexin V/propidium iodide staining-based flow cytometric analysis (reference value: 8.7%); format: functional
[5] = Ratio of drug uptake in C57BL/6 mouse plasma at 40 mg/kg, po administered via gavage co-administered with paclitaxel at 10 mg/kg, ip by LC-MS/MS analysis to drug uptake in C57BL/6 mouse plasma at 40 mg/kg, po administered via gavage by LC-MS/MS analysis; format: ADME, organism-based; settings: in vivo
A549 [6] = experiment: Induction of apoptosis in human A549 cells assessed as viable cells at 4 uM after 24 hrs in presence of paclitaxel by Annexin V/propidium iodide staining-based flow cytometric analysis (reference value: 96.2%); format: functional
[7] = Drug uptake in C57BL/6 mouse kidney at 40 mg/kg, po administered via gavage by LC-MS/MS analysis; format: ADME, organism-based; settings: in vivo
[8] = Ratio of compound AUC (0 to 24 hrs) to ACY-1215 AUC (0 to 24 hrs) in C57BL/6 mouse liver at 40 mg/kg, po administered via gavage by LC-MS/MS analysis; format: ADME, organism-based; settings: in vivo
[9] = Drug uptake in C57BL/6 mouse lung at 40 mg/kg, po administered via gavage by LC-MS/MS analysis; format: ADME, organism-based; settings: in vivo
Histone deacetylase 8 = biological target: T1, Histone deacetylase 8 (Homo sapiens, UniProt Q9BY41); experiment: Inhibition of human full-length recombinant HDAC8 expressed in baculovirus infected Sf9 insect cells using fluorogenic peptide RHKAcKAc as substrate after 2 hrs
T1 sequence (Q9BY41 whole entry): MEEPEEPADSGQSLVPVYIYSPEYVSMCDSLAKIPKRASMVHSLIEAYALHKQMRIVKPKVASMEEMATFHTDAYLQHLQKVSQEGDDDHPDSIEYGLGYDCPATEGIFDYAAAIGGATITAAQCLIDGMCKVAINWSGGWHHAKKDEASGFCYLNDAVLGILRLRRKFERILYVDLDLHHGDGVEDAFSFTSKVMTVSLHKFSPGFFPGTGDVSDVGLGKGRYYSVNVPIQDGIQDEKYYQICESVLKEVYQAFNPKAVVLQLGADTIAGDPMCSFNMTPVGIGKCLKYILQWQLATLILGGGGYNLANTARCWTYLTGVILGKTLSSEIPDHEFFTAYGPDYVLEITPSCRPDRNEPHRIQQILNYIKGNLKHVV

O=C(NO)c1ccc(Cn2c(=O)n(CCc3ccccc3)c(=O)c3ccccc32)cc1
AUC [1]: 1903 ng·h/g | pIC50 (A549 [2]): 5.10 | Ratio AUC [3]: 0.2 | Activity [4]: 10.4% | Ratio [5]: 12.3 | Activity (A549 [6]): 92.7% | Drug uptake [7]: 130 ng/g | Ratio AUC [8]: 4.4 | Drug uptake [9]: 212 ng/g | pIC50 (Histone deacetylase 8): 6.51
